The target of data set [1] is T1, CD26 (Dipeptidyl peptidase 4) (Homo sapiens, UniProt P27487). Description: Inhibition of CD26-catalyzed GlyPro-pNA hydrolysis at 20 uM. The note with it: CD26 (dipeptidyl peptidase 4) enzyme, probe GlyPro-pNA.
The subject of data set [2] is MT4. Kind of data set: Antiproliferative activity against human MT4 cell line. It counts as functional. An outline of the steps: (§1)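 Cytostatic assay: compounds made up as DMSO stocks and diluted in culture medium. CC50 is the concentration that inhibits MT-4 or CEM cell proliferation by 50%.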
Data set [3] relates to CCRF-CEM. Kind of data set: Antiviral activity against HIV2 assessed as inhibition of HIV2-induced cytopathicity in CEM cells. It counts as functional, cell-based. The method, boiled down:
(§2)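 CEM and MT-4 cell cultures infected with HIV-1 or HIV-2, with compounds diluted into culture medium from DMSO stocks. Antiviral activity is read at day 4 post-infection and reported as EC50.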
(Cytopathic effects are the visible damage that an infection or toxin causes in cultured cells.)

The species named for data set [4] is Bos taurus. Description: Conversion of prodrug to parent drug NAP-TSAO-T catalyzed by bovin serum after 24 hrs. It counts as ADME, organism-based. To be noted: cattle. An outline of the steps: (§3)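 Prodrug at 50 µM incubated at 37 °C with human or bovine serum diluted in PBS (5, 2.5, 1 or 0.5%). Samples are quenched in cold methanol and centrifuged, and the supernatant is run on reverse-phase RP-8 HPLC (phosphate/heptanesulfonate pH 3.2–acetonitrile gradient). Parent compound formed is quantified at 3, 6 or 24 h.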

For data set [5], the target named is T2, Dipeptidyl peptidase 4 (Homo sapiens, UniProt P27487). Description: Conversion of prodrug to parent drug NAP-TSAO-T catalyzed by CD26 after 24 hrs. The data set is classed as ADME. Further details: concentration or dose not given beside the values.
The species named for data set [6] is Homo sapiens. Description: Conversion of prodrug to parent drug NAP-TSAO-T catalyzed by 2.5% human serum after 6 hrs. It counts as ADME, organism-based. The method, boiled down:
as §3

Data set [7] has as its target T2, Dipeptidyl peptidase 4. Kind of data set: Conversion of prodrug to parent drug NAP-TSAO-T catalyzed by CD26 after 1 hr. The data set is classed as ADME. Details: concentration or dose not given beside the values.
The species entered for data set [8] is Homo sapiens. Kind of data set: Conversion of prodrug to parent drug NAP-TSAO-T catalyzed by 2.5% human serum after 3 hrs. It counts as ADME, organism-based. The method, boiled down: as §3
Data set [9] relates to MT4. Kind of data set: Antiviral activity against HIV2 assessed as inhibition of HIV2-induced cytopathicity in MT4 cells. The data set is classed as functional, cell-based. The method, boiled down: as §2
Data set [10] deals with MT4. Kind of data set: Antiviral activity against HIV1 assessed as inhibition of HIV1-induced cytopathicity in MT4 cells. The data set is classed as functional, cell-based. The note with it: Homo sapiens. The method, boiled down: as §2
Data set [11] addresses T2, Dipeptidyl peptidase 4. Kind of data set: Conversion of prodrug to parent drug NAP-TSAO-T catalyzed by CD26 after 4 hrs. Further details: concentration or dose not given beside the values. The data set is classed as ADME.
Data set [12] is filed under the species Bos taurus. Kind of data set: Conversion of prodrug to parent drug NAP-TSAO-T catalyzed by bovin serum after 6 hrs. It counts as ADME, organism-based. To be noted: cattle. An outline of the steps:
as §3

The target of data set [13] is Human immunodeficiency virus type 1 reverse transcriptase (Human immunodeficiency virus 1, UniProt Q72547). Kind of data set: Inhibition of recombinant HIV1 reverse transcriptase.
Data set [14] deals with CCRF-CEM. Description: Antiproliferative activity against human CEM cell line. The data set is classed as functional. An outline of the steps: as §1
The test system of data set [15] is CCRF-CEM. Kind of data set: Antiviral activity against HIV1 assessed as inhibition of HIV1-induced cytopathicity in CEM cells. The data set is classed as functional, cell-based. To be noted: Homo sapiens. An outline of the steps: as §2
Data set [16] deals with T1, CD26 (Dipeptidyl peptidase 4). Description: Inhibition of CD26-catalyzed GlyPro-pNA hydrolysis at 100 uM. To be noted: CD26 (dipeptidyl peptidase 4) enzyme, probe GlyPro-pNA.
The species named for data set [17] is Homo sapiens. Description: Inhibition of human serum-catalyzed prodrug Val-Pro-NAP-TSAO-T conversion to parent drug NAP-TSAO-T. It counts as organism-based.
For data set [18], the species on record is Bos taurus. Description: Inhibition of bovine serum-catalyzed prodrug Val-Pro-NAP-TSAO-T conversion to parent drug NAP-TSAO-T. It counts as organism-based. The note with it: cattle.
For data set [19], the target named is T2, Dipeptidyl peptidase 4. Kind of data set: Inhibition of CD26-catalyzed GlyPro-pNA hydrolysis.

Structures are written as SMILES. The source made the active and inactive calls. The rule behind the calls is not given here.

T2 sequence (P27487 whole entry): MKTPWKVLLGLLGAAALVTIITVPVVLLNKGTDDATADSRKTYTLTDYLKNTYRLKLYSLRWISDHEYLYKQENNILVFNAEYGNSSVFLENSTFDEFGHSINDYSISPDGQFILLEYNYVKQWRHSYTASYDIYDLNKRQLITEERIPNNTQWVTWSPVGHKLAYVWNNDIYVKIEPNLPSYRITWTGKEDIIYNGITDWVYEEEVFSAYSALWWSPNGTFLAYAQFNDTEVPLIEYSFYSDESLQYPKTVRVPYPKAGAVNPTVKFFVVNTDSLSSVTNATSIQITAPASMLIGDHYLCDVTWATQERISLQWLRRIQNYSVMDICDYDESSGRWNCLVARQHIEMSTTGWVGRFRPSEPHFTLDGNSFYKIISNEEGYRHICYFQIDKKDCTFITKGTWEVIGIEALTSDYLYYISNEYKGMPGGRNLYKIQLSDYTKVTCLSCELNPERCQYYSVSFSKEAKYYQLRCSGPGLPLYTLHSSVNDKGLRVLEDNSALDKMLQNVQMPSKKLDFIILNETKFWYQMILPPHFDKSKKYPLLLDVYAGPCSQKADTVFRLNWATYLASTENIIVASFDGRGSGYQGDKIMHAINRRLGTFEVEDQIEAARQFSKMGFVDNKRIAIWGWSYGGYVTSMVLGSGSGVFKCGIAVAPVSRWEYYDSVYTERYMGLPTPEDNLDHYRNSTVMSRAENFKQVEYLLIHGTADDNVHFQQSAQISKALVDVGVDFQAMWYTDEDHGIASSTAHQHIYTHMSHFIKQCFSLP
T1 sequence (P27487 whole entry): as above

For orientation: inhibition means how much of the control response was suppressed. The CC50 is the concentration giving 50% cytotoxicity. For orientation: EC50 means the concentration needed to bring the measured effect to its halfway point. Usually IC50 stands for the concentration that inhibits the measured activity by half. The molecule `Cc1cn(C2OC(CO[Si](C)(C)C(C)(C)C)C3(OS(=O)(=O)C=C3N)C2O[Si](C)(C)C(C)(C)C)c(=O)n(CCCNC(=O)[C@@H]2CCCN2C(=O)[C@@H](N)C(C)C)c1=O` (some centres undefined) gave an inhibition at 20 µM in data set [1] of 50%. For the same molecule, the CC50 stood at 11 µM in data set [2] and 10 µM in [14]. The outcome in [3] and in data set [9] was inactive. Moreover, the Activity in [4] turned out to be 50%; in [5], 61%; in data set [6], 50%; in data set [7], 37%; in [8], 30%; in data set [11], 62%. In addition, in data set [12], the Activity is given as 20%. For the same molecule, the EC50 in [10] is 0.3 µM; in data set [15] it was 0.13 µM. In addition, the IC50 in [13] came to 6.6 µM. This molecule returned an inhibition at 100 µM in data set [16] of 70%.
One may read the Inhibition as the relative decrease from the control value, in per cent. Turning to `CC[C@H](C)[C@H](N)C(=O)N1CCCC1`, the Inhibition in data set [17] and in [18] was more than 80% each time.
In the case of `CC[C@H](C)[C@H](N)C(=O)N1CCC[C@H]1C(=O)N[C@H](C(=O)O)[C@@H](C)CC` [DIPROTIN A], the Inhibition in [17] and in data set [18] was more than 80% in each case.
In the case of `Cc1cn(C2OC(CO[Si](C)(C)C(C)(C)C)C3(OS(=O)(=O)C=C3N)C2O[Si](C)(C)C(C)(C)C)c(=O)n(CCCNC(=O)[C@@H]2CCCN2C(=O)[C@@H](NC(=O)OCc2ccccc2)C(C)C)c1=O` (some centres undefined), the Activity was 0% in [5], 0% in data set [7], “Not Active” in data set [19] and 0% in [11].
For the molecule `Cc1cn(C2OC(CO[Si](C)(C)C(C)(C)C)C3(OS(=O)(=O)C=C3N)C2O[Si](C)(C)C(C)(C)C)c(=O)n(CCCNC(=O)[C@@H]2[C@@H](O)[C@@H](O)CN2C(=O)[C@@H](N)C(C)C)c1=O` (some centres undefined), the CC50 in data set [2] was determined as 46 µM; in data set [14], 51 µM. Moreover, the result in [3] and in [9] was inactive. The Activity in data set [5], in data set [7] and in [11] was 0% throughout. For the same molecule, the EC50 turned out to be 0.77 µM in data set [10] and 0.35 µM in data set [15]. Further, the IC50 in [13] was found to be 4.8 µM.
Turning to `Cc1cn(C2OC(CO[Si](C)(C)C(C)(C)C)C3(OS(=O)(=O)C=C3N)C2O[Si](C)(C)C(C)(C)C)c(=O)n(CCCNC(=O)[C@H]2CCCN2C(=O)[C@@H](N)C(C)C)c1=O` (some centres undefined), the CC50 was 22 µM in data set [2] and 11 µM in data set [14]. For the same molecule, the result in data set [3] and in data set [9] was inactive. Also, the figures for the Activity in data set [5], in data set [7] and in [11] were 4.2%, 0% and 2.2%, respectively. Also, the EC50 in data set [10] was 0.49 µM; in [15], 0.09 µM. The IC50 in [13] stood at 22 µM.

The values are drawn from ChEMBL document CHEMBL1146037, “Design and discovery of a novel dipeptidyl-peptidase IV (CD26)-based prodrug approach” (J Med Chem, 2006).
